# PubChem BioAssay AID588679 (Southern Research Specialized Biocontainment Screening …, 2011)
# Calls of active or inactive are those of the source.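 How the source made its calls: active means inhibition of 30% or more at any tested concentration; inactive means the rest.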
# Molecular target: M17 leucyl aminopeptidase (Plasmodium falciparum 3D7)
# Assay: PfM17LAP leucine aminopeptidase inhibitors, dose response, counter-screen for PfM18AAP inhibitor project, biochemical, QFRET (AID 588679)
# Settings: recombinant PfM17LAP, H-Leu-NHMec fluorogenic cleavage
# In short: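 Test system: purified recombinant Plasmodium falciparum M17 leucine aminopeptidase. Input: enzyme at 5 µg/mL final. Probe or stimulus: H-Leu-NHMec, 0.1 mM. Compound: 10 doses, top 100 µM. Incubation: 90 min reaction, room temperature. Detection: fluorescence, ex 370 nm, em 460 nm. Repeats: each concentration tested in triplicate.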
row,Compound,IC50
1,Nc1cc(C(=O)c2ccccc2)ccc1O,31.4 µM
2,Oc1ccc(CCNC(c2ccccc2)c2ccccc2)cc1O,46.8 µM
3,CCC(C)c1ccc(N)c(O)c1 (configuration not stated),37.6 µM
4,Cc1nc(NCCc2ccc(O)c(O)c2)c2c3c(sc2n1)CCC3,25.3 µM
5,CC(C)(C)C(=O)OCc1nc(-c2ccc(O)c(O)c2)cs1,29.4 µM
6,Oc1ccc(CCN2CCc3ccccc3C2)cc1O,58.6 µM
7,Oc1ccc(-c2csc(Cc3cc4ccccc4[nH]3)n2)cc1O,22 µM
8,O=c1ccc2cc(O)c(O)cc2o1,35.3 µM
9,CN(CCc1ccc(O)c(O)c1)c1ccnc2ccccc12,18 µM
10,Oc1ccc(CCNc2cccc3ccccc23)cc1O,26.9 µM
11,Cc1ccc(-c2nc(-c3ccc(O)c(O)c3)cs2)cc1,21.1 µM

# Next, values leading:
row,IC50,Compound
1,94 µM,O=c1cc(CN2CCN(Cc3ccccc3)CC2)c2ccc(O)c(O)c2o1
2,26.6 µM,Oc1ccc(CCNc2cncc3ccccc23)cc1O
3,20 µM,O=S1(=O)c2ccccc2-c2cc(-c3nc(-c4ccc(O)c(O)c4)[nH]c3-c3ccccc3)ccc21
4,61.8 µM,Oc1ccc(CCNc2c3c(nc4ccccc24)CCCC3)cc1O
5,23.5 µM,CCOc1cccc(-c2nc(-c3ccc(O)c(O)c3)cs2)c1
6,39.7 µM,Oc1ccc(CCNc2ccc3ccccc3c2)cc1O
7,37 µM,O=C1OCCN1CCc1nc(-c2ccc(O)c(O)c2)cs1
8,69.2 µM,Cc1c(-c2ccccc2)[nH]c(-c2ccc(O)c(O)c2)[n+]1O

# Same assay, conditions: recombinant PfM17LAP, H-Leu-NHMec fluorogenic cleavage; at 50 µM (top of the series)
row,inhibition,Compound
1,inactive,O=C(O)CCCCNc1c2ccccc2nc2ccccc12
2,inactive,O=C(O)CCCNc1c2ccccc2nc2ccccc12

# Same assay, conditions: recombinant PfM17LAP, H-Leu-NHMec fluorogenic cleavage; at 100 µM (top of the series)
row,Compound,inhibition
1,COc1ccc(CCN2CCN(C)CC2)cc1OC,inactive
2,Cc1c(OCc2ccccc2)c(=O)ccn1CCNc1c2ccccc2nc2ccccc12,inactive
3,O=C(c1ccco1)N1CCN(Cc2cc(=O)c(O)c[nH]2)CC1,inactive
4,COc1ccc(CCNC2CCN(Cc3ccccc3)CC2)cc1OC,inactive
5,O=C1c2ccc3c4c(ccc(c24)C(=O)N1O)CC3,inactive
6,COc1ccc(CCNc2ccncc2)cc1OC,inactive
7,COc1ccc(CCNc2cccc3ccccc23)cc1OC,inactive
8,Cc1c(O)c(=O)ccn1CCNc1c2ccccc2nc2ccccc12,inactive
9,COc1ccc(CCNc2ccnc3ccccc23)cc1OC,inactive
10,COc1cccc(CCNc2c3ccccc3nc3ccccc23)c1,inactive
11,COc1ccc(-c2csc(-c3ccccc3)n2)cc1OC,inactive
12,Oc1ccc(CCCNc2c3ccccc3nc3ccccc23)cc1O,inactive
13,COc1ccc(CCNc2ccc3ccccc3c2)cc1OC,inactive
14,COc1ccc(CCN(C)CCc2ccccc2)cc1OC,inactive
15,COc1ccc2c(c1)C(=O)C(N)CC2 (configuration not stated),inactive
16,CCC(C)C(=O)Nc1ccccc1O (configuration not stated),inactive
17,CCC(C)C(=O)Nc1ccccc1N (configuration not stated),inactive
18,Oc1ccc(CCNc2c3ccccc3nc3ccccc23)cc1,inactive

# Further lines, results first:
row,inhibition,Compound
1,inactive,O=C(c1ccco1)N1CCN(Cc2cc(=O)c(O)co2)CC1
2,inactive,COc1cccc(-c2nc(-c3ccc(OC)c(OC)c3)cs2)c1
3,inactive,COc1ccc(CCCNc2c3ccccc3nc3ccccc23)cc1OC
4,inactive,COc1ccc(CCN(C)c2ccncc2)cc1OC
5,inactive,COc1ccc(-c2nc(-c3ccccc3)c(-c3ccccc3)[nH]2)cc1OC
6,inactive,NCCNc1c2ccccc2nc2ccccc12
7,inactive,O=c1cc(CO)oc(CN2CCCCC2)c1O
8,inactive,NCc1cc2c3c(c(=O)oc2c(O)c1O)CCC3
9,inactive,COc1ccc(CC(=O)O)cc1OC
10,inactive,COc1ccc(CCNC2CCN(C)CC2)cc1OC
11,inactive,COc1ccc(CCNc2cncc3ccccc23)cc1OC
12,inactive,COc1ccc(CCN(C)c2ccnc3ccccc23)cc1OC
13,inactive,COc1ccc(CNc2c3ccccc3nc3ccccc23)cc1OC
14,inactive,COc1ccc(CCNc2c3ccccc3nc3ccccc23)cc1OC
15,inactive,COc1ccc(-c2csc(-c3ccccc3OC)n2)cc1OC
16,inactive,COc1ccc(CCC(=O)O)cc1OC
17,inactive,COc1ccc(CCN2CCc3ccccc3C2)cc1OC
18,inactive,COc1ccc(CCNc2c3c(nc4ccccc24)CCCC3)cc1OC
